Reference: ChEMBL document CHEMBL5338796, “Discovery of a Selective and Orally Bioavailable FGFR2 Degrader for Treating Gastric Cancer” (J Med Chem, 2023)
Activity calls are given as the source filed them. The rule behind the calls is not given here.

Assays:
[1] = target: T1, Protein cereblon/Fibroblast growth factor receptor 2 (Homo sapiens, UniProt P21802+Q96SW2); experiment: PROTAC activity at CRBN/FGFR2 in human KATO III stomach cancer cell line assessed as FGFR2 degradation by measuring FGFR2 expression level at 100 to 500 nM measured for 6 hrs by Western blotting analysis; assay type: cell-based; conditions: dose 100-500 nM
Method in brief: (§1)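 KATO III cells treated 6 h across 0.5–10,000 nM (DMSO stock, final DMSO below 0.5%); FGFR2 immunoblotted, quantified as FGFR2/β-actin ratio normalized to DMSO-treated cells, three independent biological experiments; DC50 and Dmax derived from the curve.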
Target sequence in this assay (P21802 22-821 limits assumed): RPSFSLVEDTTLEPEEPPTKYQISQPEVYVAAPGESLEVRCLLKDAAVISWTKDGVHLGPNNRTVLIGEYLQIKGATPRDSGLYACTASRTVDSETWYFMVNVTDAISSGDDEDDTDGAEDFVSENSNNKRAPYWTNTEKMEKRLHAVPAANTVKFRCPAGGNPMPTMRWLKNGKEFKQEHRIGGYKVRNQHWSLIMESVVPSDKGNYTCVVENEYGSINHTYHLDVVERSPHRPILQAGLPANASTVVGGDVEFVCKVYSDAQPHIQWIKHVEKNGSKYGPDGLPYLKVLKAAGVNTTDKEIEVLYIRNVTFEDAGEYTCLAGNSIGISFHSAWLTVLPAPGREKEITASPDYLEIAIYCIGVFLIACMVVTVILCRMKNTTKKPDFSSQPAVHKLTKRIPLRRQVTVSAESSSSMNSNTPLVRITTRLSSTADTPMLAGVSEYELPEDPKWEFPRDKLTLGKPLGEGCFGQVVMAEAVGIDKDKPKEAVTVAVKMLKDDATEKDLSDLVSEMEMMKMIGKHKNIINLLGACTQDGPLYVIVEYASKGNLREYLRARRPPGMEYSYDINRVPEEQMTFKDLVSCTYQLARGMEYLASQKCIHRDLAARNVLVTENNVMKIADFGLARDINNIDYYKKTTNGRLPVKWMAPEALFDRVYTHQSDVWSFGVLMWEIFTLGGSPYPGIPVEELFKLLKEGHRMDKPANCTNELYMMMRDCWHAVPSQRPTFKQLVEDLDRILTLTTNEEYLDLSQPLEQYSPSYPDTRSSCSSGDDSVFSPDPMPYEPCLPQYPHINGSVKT
Target sequence in this assay (Q96SW2 whole entry partner): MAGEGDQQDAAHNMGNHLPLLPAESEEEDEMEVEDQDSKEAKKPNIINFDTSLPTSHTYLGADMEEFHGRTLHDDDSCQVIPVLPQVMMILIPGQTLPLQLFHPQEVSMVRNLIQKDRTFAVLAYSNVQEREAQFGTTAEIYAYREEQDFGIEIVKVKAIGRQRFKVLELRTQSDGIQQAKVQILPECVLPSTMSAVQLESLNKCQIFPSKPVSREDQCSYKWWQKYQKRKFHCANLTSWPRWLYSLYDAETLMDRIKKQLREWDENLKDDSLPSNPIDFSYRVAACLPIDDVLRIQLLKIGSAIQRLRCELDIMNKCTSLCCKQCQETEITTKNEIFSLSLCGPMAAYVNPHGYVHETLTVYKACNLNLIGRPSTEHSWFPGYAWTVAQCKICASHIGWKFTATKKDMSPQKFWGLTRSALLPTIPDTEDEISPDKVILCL

[2] = target: T1, Protein cereblon/Fibroblast growth factor receptor 2; experiment: PROTAC activity at CRBN/FGFR2 in human KATO III stomach cancer cell line assessed as FGFR2 degradation by measuring FGFR2 expression level measured for 6 hrs by Western blotting analysis; assay type: cell-based; method in brief: as §1
Target sequence in this assay (P21802 whole entry): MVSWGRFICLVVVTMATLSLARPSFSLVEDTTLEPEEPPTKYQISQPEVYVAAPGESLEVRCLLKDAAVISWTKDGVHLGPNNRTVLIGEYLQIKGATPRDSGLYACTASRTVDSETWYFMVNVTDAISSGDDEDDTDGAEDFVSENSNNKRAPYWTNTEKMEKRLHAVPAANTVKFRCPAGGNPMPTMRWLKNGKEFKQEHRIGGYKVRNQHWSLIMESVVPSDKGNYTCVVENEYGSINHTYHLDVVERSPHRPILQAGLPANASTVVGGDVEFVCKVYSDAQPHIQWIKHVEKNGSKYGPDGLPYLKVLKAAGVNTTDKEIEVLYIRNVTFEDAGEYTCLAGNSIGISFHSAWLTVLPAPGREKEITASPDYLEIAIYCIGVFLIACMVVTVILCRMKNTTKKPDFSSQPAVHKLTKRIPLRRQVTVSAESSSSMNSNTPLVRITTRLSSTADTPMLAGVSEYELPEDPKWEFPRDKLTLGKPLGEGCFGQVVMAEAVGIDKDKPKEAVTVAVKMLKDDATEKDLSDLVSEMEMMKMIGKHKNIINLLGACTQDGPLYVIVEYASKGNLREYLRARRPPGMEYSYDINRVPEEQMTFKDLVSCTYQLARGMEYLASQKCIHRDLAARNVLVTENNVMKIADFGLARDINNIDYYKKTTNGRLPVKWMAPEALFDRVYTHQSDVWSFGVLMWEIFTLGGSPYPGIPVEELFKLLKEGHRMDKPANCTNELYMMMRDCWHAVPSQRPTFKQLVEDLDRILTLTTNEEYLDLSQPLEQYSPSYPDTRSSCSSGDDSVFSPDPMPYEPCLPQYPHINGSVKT
Target sequence in this assay (Q96SW2 whole entry): as the sequence (Q96SW2 whole entry partner) above

[3] = target: T1, Protein cereblon/Fibroblast growth factor receptor 2; experiment: PROTAC activity at CRBN/FGFR2 in human KATO III stomach cancer cell line assessed as FGFR2 degradation by measuring FGFR2 expression level at 500 nM measured for 6 hrs by Western blotting analysis relative to control; assay type: cell-based; method in brief: as §1
Target sequence in this assay (P21802 22-821 limits assumed): as the sequence (P21802 22-821 limits assumed) above
Target sequence in this assay (Q96SW2 whole entry partner): as the sequence (Q96SW2 whole entry partner) above

SNU-16 [4] = experiment: Antitumor activity against human SNU-16 cells xenografted in BALB/c nude mouse assessed as tumor growth inhibition at 20 mg/kg, po administered for 15 days and measured on day 2; assay type: functional; conditions: SNU-16, 48 h, time 2 day, read-out: TGI
Method in brief: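 Female BALB/c nude mice, 5 weeks old (20–22 g), s.c. right-flank SNU-16 implants, randomized by body weight into groups (n = 5) once tumours reached 50–100 mm3. Dosing 20 mg/kg/day intragastric in 0.5% CMC-Na for 15 d; vehicle controls. Tumour width and length measured every 2 days; tumours harvested 4 h after last dose and lysates immunoblotted for pFGFR, FGFR2, pPLCγ, pErk.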

SNU-16 [5] = experiment: Antiproliferative activity against human SNU-16 cells assessed as reduction in cell viability measured for 72 hrs by celltiter-glo reagent based assay; assay type: functional; conditions: SNU-16, 72 h
Method in brief: (§2)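 Cancer lines KATO III, SNU16, NCI-H716, NCI-H1975, MV-4-11 and HEK293T treated 72 h; antiproliferative IC50 given as mean ± s.d. from three independent biological experiments.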

NCI-H716 = experiment: Antiproliferative activity against human NCI-H716 cells assessed as reduction in cell viability measured for 72 hrs by celltiter-glo reagent based assay; assay type: functional; conditions: NCI-H716, 72 h; method in brief: as §2
[6] = test system: KATO III stomach cancer cell line; experiment: Antiproliferative activity against human KATO III stomach cancer cell line assessed as reduction in cell viability measured for 72 hrs by celltiter-glo reagent based assay; assay type: functional; method in brief: as §2
[7] = Oral bioavailability in mouse at 10 mg/kg; assay type: ADME, organism-based; conditions: in vivo
[8] = target: T1, Protein cereblon/Fibroblast growth factor receptor 2; experiment: PROTAC activity at CRBN/FGFR2 in human KATO III stomach cancer cell line assessed as FGFR2 degradation measured for 6 hrs by immunoblot analysis; assay type: cell-based
Method in brief: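 KATO III cells treated for 6 h at the stated concentrations, added from 10 mM DMSO stocks (final DMSO below 0.5%). Cells were washed with PBS and lysed in 2× loading buffer, then run on SDS-PAGE and blotted to PVDF. Anti-FGFR2 was applied overnight at 4 °C, with ECL detection. FGFR2 was expressed as FGFR2/β-actin, normalized to DMSO-treated cells, from three independent biological experiments.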
Target sequence in this assay (P21802 22-821 limits assumed): as the sequence (P21802 22-821 limits assumed) above
Target sequence in this assay (Q96SW2 whole entry partner): as the sequence (Q96SW2 whole entry partner) above

MV4-11 = experiment: Antiproliferative activity against human MV4-11 cells assessed as reduction in cell viability measured for 72 hrs by celltiter-glo reagent based assay; assay type: functional; conditions: MV4-11, 72 h; method in brief: as §2
[9] = Antiproliferative activity against human HEK293T cells assessed as reduction in cell viability measured for 72 hrs by celltiter-glo reagent based assay; assay type: toxicity, HEK-293T; method in brief: as §2
NCI-H1975 = experiment: Antiproliferative activity against human NCI-H1975 cells assessed as reduction in cell viability measured for 72 hrs by celltiter-glo reagent based assay; assay type: functional; conditions: NCI-H1975, 72 h; method in brief: as §2
[10] = target: T1, Protein cereblon/Fibroblast growth factor receptor 2; experiment: PROTAC activity at CRBN/FGFR2 in human KATO III stomach cancer cell line assessed as FGFR2 degradation by measuring FGFR2 expression level at 15 uM measured for 6 hrs by Western blotting analysis; assay type: cell-based
Target sequence in this assay (P21802 22-821 limits assumed): as the sequence (P21802 22-821 limits assumed) above
Target sequence in this assay (Q96SW2 whole entry partner): as the sequence (Q96SW2 whole entry partner) above

COc1cc(OC)c(Cl)c(NC(=O)N(C)c2cc(Nc3ccc(N4CCN(CC(=O)NCCNc5cccc6c5C(=O)N(C5CCC(=O)NC5=O)C6=O)CC4)cc3)ncn2)c1Cl (centres undefined)
Activity [1]: inactive

COc1cc(OC)c(Cl)c(NC(=O)N(C)c2cc(Nc3ccc(N4CCN(CC(=O)NCCCCCNc5cccc6c5C(=O)N(C5CCC(=O)NC5=O)C6=O)CC4)cc3)ncn2)c1Cl (centres undefined)
DC50 [2]: 41.5 nM | Activity [3]: 66% | Activity ([3]; DEGRADER): 20%

COc1cc(OC)c(Cl)c(NC(=O)N(C)c2cc(Nc3ccc(N4CCN(C(=O)CCCCCCCCCCCNc5cccc6c5C(=O)N(C5CCC(=O)NC5=O)C6=O)CC4)cc3)ncn2)c1Cl (centres undefined)
Activity [1]: inactive

COc1cc(OC)c(Cl)c(NC(=O)N(C)c2cc(Nc3ccc(N4CCN(C(=O)CCCCCCCNc5cccc6c5C(=O)N(C5CCC(=O)NC5=O)C6=O)CC4)cc3)ncn2)c1Cl (centres undefined)
Activity ([3]; DEGRADER): 40%

CCN1CCN(c2ccc(Nc3cc(N(C)C(=O)Nc4c(Cl)c(OC)cc(OC)c4Cl)ncn3)cc2)CC1 [INFIGRATINIB]
inhibition in vivo at 20 mg/kg (SNU-16 [4]): 53.7% | IC50 (SNU-16 [5]): 95.4 nM | IC50 (NCI-H716): 65.9 nM | IC50 [6]: 60.3 nM

COc1cc(OC)c(Cl)c(NC(=O)N(C)c2cc(Nc3ccc(N4CCN(CC(=O)N[C@H](C(=O)N5C[C@H](O)C[C@H]5C(=O)N[C@@H](C)c5ccc(-c6scnc6C)cc5)C(C)(C)C)CC4)cc3)ncn2)c1Cl
bioavailability [7]: 0.2%

COc1cc(OC)c(Cl)c(NC(=O)N(C)c2cc(Nc3ccc(N4CCN(C(=O)C5CCN(c6ccc7c(c6)C(=O)N(C6CCC(=O)N(C)C6=O)C7=O)CC5)CC4)cc3)ncn2)c1Cl (centres undefined)
IC50 (SNU-16 [5]): 108 nM | Activity [8]: inactive | IC50 (MV4-11): > 10000 nM | IC50 (NCI-H716): 99.5 nM | IC50 at 72 h [9]: > 10000 nM | IC50 (NCI-H1975): > 10000 nM | IC50 [6]: 497 nM

COc1cc(OC)c(Cl)c(NC(=O)N(C)c2cc(Nc3ccc(N4CCN(CC(=O)NCCOCCOCCNC(=O)C5CCN(c6ccc7c(c6)C(=O)N(C6CCC(=O)NC6=O)C7=O)CC5)CC4)cc3)ncn2)c1Cl (centres undefined)
Activity [10]: inactive
